From ChEMBL document CHEMBL1133118 (J Med Chem, 2000)
Blank lines part the entries; values can stand above or below the compound they belong to.

Experiments:
[1] = biological target: Adenosine receptors; A1 & A3 (Homo sapiens) (UniProt P30542+P0DMS8); experiment: Ratio of binding affinity of human A1 receptor to that of human A3 receptor; type: protein assay
Procedure, shortened: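 Ki ratio from displacement in CHO membranes, 6–8 concentrations, n=3-6, filtration counting. A1: 1 nM [3H]DPCPX, 50 μg protein, 120 min at 25 °C, nonspecific with 10 μM CHA. A3: 1 nM [3H]MRE3008-F20, 50 μg protein, Tris/10 mM MgCl2 pH 7.4, 120 min at 4 °C, nonspecific with 1 μM MRE3008-F20.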

[2] = biological target: T1, Adenosine receptor A2b (Homo sapiens, UniProt P29275); experiment: Displacement of [3H]DPCPX from Adenosine A2b receptor expressed in […]; range 3.9-6.7; type: cell-based
T1 sequence (P29275 whole entry): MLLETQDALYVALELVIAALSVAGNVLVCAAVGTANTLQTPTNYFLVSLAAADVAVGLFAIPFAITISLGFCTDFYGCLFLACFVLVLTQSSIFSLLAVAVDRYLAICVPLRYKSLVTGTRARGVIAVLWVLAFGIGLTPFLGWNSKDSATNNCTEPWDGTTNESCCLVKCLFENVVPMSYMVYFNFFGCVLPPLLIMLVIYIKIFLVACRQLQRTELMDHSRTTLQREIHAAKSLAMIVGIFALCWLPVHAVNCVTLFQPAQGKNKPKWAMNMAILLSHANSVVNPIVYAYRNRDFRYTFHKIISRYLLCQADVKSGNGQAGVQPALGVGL

[3] = biological target: T2, Adenosine receptor A3 (Homo sapiens, UniProt P0DMS8); experiment: Displacement of [3H]MRE3008-F20 from human adenosine A3 receptor expressed in CHO cells; range 247-317; type: cell-based
T2 sequence (P0DMS8 whole entry): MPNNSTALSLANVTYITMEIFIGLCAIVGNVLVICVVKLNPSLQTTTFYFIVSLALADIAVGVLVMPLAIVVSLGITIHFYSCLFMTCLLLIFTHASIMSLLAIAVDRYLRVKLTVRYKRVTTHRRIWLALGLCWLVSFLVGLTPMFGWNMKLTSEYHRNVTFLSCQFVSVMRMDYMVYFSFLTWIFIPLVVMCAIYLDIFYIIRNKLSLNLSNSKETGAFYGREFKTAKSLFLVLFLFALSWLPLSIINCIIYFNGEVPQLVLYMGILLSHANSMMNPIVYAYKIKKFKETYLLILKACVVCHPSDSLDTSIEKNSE

[4] = biological target: Adenosine receptors; A2b & A3 (Homo sapiens) (UniProt P29275+P0DMS8); experiment: Ratio of binding affinity of human A2B receptor to that of human A3 receptor; type: protein assay
Procedure, shortened: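 Ki ratio, n=3-6, 6–8 concentrations. A2B in HEK-293 membranes (20 μg): 40 nM [3H]DPCPX, 50 mM Tris HCl, 10 mM MgCl2, 1 mM EDTA, 0.1 mM benzamidine pH 7.4, 2 IU/mL adenosine deaminase, 60 min at 25 °C, nonspecific with 100 μM NECA. A3 in CHO membranes (50 μg): 1 nM [3H]MRE3008-F20, 120 min at 4 °C.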

[5] = biological target: T3, Adenosine receptor A2a (Homo sapiens, UniProt P29274); experiment: biochemical
T3 sequence (P29274 whole entry): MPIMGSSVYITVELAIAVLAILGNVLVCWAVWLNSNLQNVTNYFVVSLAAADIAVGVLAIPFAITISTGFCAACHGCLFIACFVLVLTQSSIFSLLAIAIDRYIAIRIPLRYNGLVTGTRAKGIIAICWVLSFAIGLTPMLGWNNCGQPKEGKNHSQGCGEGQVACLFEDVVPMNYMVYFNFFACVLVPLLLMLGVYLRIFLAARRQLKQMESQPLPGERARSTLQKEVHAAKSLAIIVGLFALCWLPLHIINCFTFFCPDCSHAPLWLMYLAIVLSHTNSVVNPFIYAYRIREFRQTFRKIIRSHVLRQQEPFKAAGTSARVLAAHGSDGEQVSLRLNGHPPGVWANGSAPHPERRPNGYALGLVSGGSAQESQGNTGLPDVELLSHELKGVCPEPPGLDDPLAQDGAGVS

[6] = biological target: T4, Adenosine receptor A3 (Homo sapiens) (UniProt P0DMS8); experiment: Percentage of blockade by 1 uM of the inhibition by 100 nM IB-MECA-inhibited cAMP accumulation in CHO cells expressing human adenosine A3 receptor.; type: functional, cell-based
T4 sequence (whole entry): T2 sequence (P0DMS8 whole entry)
Procedure, shortened: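 CHO cells stably expressing human A3 receptor; membranes in 50 mM Tris HCl, 10 mM MgCl2, 1 mM EDTA pH 7.4 with 5 μM GTP, 0.5 mM […] and 2.0 IU/mL adenosine deaminase. Preincubated 10 min at 37 °C, then IB-MECA (100 nM) and/or antagonist with 1 mM ATP and 10 μM forskolin for 10 min. Boiled 2 min. cAMP read by [3H]cAMP competition with adrenal binding protein.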

[7] = biological target: T1, Adenosine receptor A2b; experiment: Displacement of [3H]DPCPX from Adenosine A2b receptor expressed in HEK-293 cells; range 23-40
[8] = biological target: T2, Adenosine receptor A3; experiment: Inhibition of cAMP accumulation in CHO cells expressing human adenosine A3 receptor; type: functional, cell-based
[9] = biological target: T5, Adenosine receptor A1 (Homo sapiens, UniProt P30542); experiment: Displacement of [3H]-DPCPX from human adenosine A1 receptor expressed in CHO cells; range 6.9-9.7; type: cell-based
T5 sequence (P30542 whole entry): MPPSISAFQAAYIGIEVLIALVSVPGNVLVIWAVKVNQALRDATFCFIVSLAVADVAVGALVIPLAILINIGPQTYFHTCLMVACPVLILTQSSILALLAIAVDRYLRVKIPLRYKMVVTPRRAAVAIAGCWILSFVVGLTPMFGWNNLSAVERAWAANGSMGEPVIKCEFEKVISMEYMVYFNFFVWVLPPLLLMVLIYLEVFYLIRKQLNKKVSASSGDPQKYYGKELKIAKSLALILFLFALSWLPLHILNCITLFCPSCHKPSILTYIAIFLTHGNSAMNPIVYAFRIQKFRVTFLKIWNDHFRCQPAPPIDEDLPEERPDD

[10] = biological target: T3, Adenosine receptor A2a; experiment: Displacement of [3H]-SCH- 58261 from human adenosine A2A receptor expressed in CHO cells; range 8.7-10.5; type: cell-based
[11] = biological target: T2, Adenosine receptor A3; experiment: Displacement of [3H]MRE3008-F20 from human adenosine A3 receptor expressed in CHO cells; range 0.08-0.27; type: cell-based
[12] = biological target: T3, Adenosine receptor A2a; experiment: Displacement of [3H]-SCH- 58261 from human adenosine A2A receptor expressed in CHO cells; range 484-558; type: cell-based
Procedure, shortened: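 Membranes from CHO cells stably expressing human A2A receptor, grown in DMEM/F12 without nucleosides, resuspended in 50 mM Tris HCl, 10 mM MgCl2, pH 7.4; 50 μg protein/assay. Competition with [3H]SCH 58261 at 6–8 or more compound concentrations, 60 min at 25 °C; nonspecific binding with 50 μM NECA. Filtration on GF/B filters, scintillation counting; n=3-6.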

[13] = biological target: T5, Adenosine receptor A1; experiment: Displacement of [3H]DPCPX from human adenosine A1 receptor expressed in CHO cells; range 365-550; type: cell-based
[14] = biological target: T4, Adenosine receptor A3 (Homo sapiens); conditions: CHO, 1 uM
[15] = biological target: T1, Adenosine receptor A2b; experiment: Displacement of [3H]DPCPX from Adenosine A2b receptor expressed in […]; range 332-369; type: cell-based
[16] = biological target: T2, Adenosine receptor A3; experiment: Inhibition of cAMP accumulation in CHO cells expressing human A3 adenosine receptor; type: functional, cell-based
[17] = biological target: T5, Adenosine receptor A1; experiment: Displacement of [3H]DPCPX from human adenosine A1 receptor expressed in CHO cells; range 11-17; type: cell-based
[18] = biological target: T3, Adenosine receptor A2a; experiment: Displacement of [3H]-SCH- 58261 from human adenosine A2A receptor expressed in CHO cells; range 1.4-2.1; type: cell-based
Procedure, shortened: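 CHO membranes expressing human A2A receptor (50 μg protein) in 50 mM Tris HCl, 10 mM MgCl2, pH 7.4, competed against [3H]SCH 58261. At least 6–8 test concentrations were used, with 60 min incubation at 25 °C. Nonspecific binding defined by 50 μM NECA; n=3-6.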

[19] = biological target: T2, Adenosine receptor A3; experiment: biochemical
[20] = biological target: T1, Adenosine receptor A2b; experiment: Displacement of [3H]DPCPX from Adenosine A2b receptor expressed in HEK-293 cells; range 40-69
[21] = biological target: T3, Adenosine receptor A2a; experiment: Displacement of [3H]-SCH- 58261 from human adenosine A2A receptor expressed in CHO cells; range 267-453; type: cell-based
[22] = biological target: T1, Adenosine receptor A2b; experiment: Displacement of [3H]DPCPX from Adenosine A2b receptor expressed in HEK-293 cells; range 934-1327
[23] = biological target: T2, Adenosine receptor A3; experiment: biochemical; remark: listed apart in the source
[24] = biological target: T5, Adenosine receptor A1; experiment: Displacement of [3H]DPCPX from human adenosine A1 receptor expressed in CHO cells; range 170-358; type: cell-based

Compound: Nc1nc2nn(CCc3ccccc3)cc2c2nc(-c3ccco3)nn12
- Ratio [1]: 0.003
- Ki [2]: 5.1 nM
- Ki [3]: 280 nM
- Ratio [4]: 0.0017
- Ki [5]: 0.34 nM
- inhibition [6]: 28%

Compound: COc1ccc(NC(=O)Nc2nc3n[nH]cc3c3nc(-c4ccco4)nn23)cc1
- Ki [11]: 0.14 nM
- Ratio [1]: 3200
- Ki [12]: 520 nM
- Ki [13]: 448 nM
- inhibition [14]: 98%
- Ratio [4]: 2500
- Ki [15]: 350 nM
- IC50 [16]: 1.8 nM

More lines, now with the values ahead:

- Ki [7]: 30 nM
- IC50 [8]: 2.4 nM
- Ki [9]: 8.1 nM
- Ratio [1]: 54
- Ratio [4]: 157
- Ki [10]: 9.5 nM
- inhibition [6]: 95%
Compound: O=C(Nc1cccc(Cl)c1)Nc1nc2ccc(Cl)cc2c2nc(-c3ccco3)nn12

- Ki [17]: 14 nM
- Ki [18]: 1.6 nM
- Ratio [1]: 0.02
- Ratio [4]: 0.09
- Ki [19]: 600 nM
- inhibition [6]: 15%
- Ki [20]: 53 nM
Compound: CCCCn1cc2c(nc(N)n3nc(-c4ccco4)nc23)n1

- Ki [21]: 348 nM
- Ki [22]: 1110 nM
- Ki [23]: 4480 nM
- Ki [24]: 247 nM
- Ratio [1]: 0.06
- Ratio [4]: 0.25
- inhibition [6]: 3%
Compound: Nc1nc2nn(CCc3cc(Br)c(Br)cc3Br)cc2c2nc(-c3ccco3)nn12
